Activity calls are given as the source filed them.
Tests used:
Mus musculus [1] = experiment: Antiinflammatory activity in formalin-induced nociception Swiss mouse model assessed as reduction in time spent licking formalin injected hind paw during inflammatory phase at 100 umol/kg, po pretreated for 1 hr followed by formalin challenge measured after 20 to 30 mins; format: functional, organism-based
Method in brief: (§1)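 Male Swiss mice (22-28 g), n=8 per group, given oral vehicle (saline + DMSO 2%) or 100 µmol/kg 1 h before formalin (5% in 0.9% saline, 20 µl) into the right hind paw sub-plantar region. Morphine 39 µmol/kg i.p. was given 30 min before. Paw-licking time recorded at 0–5 min (neurogenic phase) and 20–30 min (inflammatory phase).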

Acetylcholinesterase = Acetylcholinesterase (Electrophorus electricus, UniProt O42275); experiment: Inhibition of Electrophorus electricus AChE using acetylthiocholine iodide as substrate pretreated for 10 mins followed by substrate addition measured at 12 secs interval for 5 mins by Ellman's method
Chain of Acetylcholinesterase (O42275 whole entry): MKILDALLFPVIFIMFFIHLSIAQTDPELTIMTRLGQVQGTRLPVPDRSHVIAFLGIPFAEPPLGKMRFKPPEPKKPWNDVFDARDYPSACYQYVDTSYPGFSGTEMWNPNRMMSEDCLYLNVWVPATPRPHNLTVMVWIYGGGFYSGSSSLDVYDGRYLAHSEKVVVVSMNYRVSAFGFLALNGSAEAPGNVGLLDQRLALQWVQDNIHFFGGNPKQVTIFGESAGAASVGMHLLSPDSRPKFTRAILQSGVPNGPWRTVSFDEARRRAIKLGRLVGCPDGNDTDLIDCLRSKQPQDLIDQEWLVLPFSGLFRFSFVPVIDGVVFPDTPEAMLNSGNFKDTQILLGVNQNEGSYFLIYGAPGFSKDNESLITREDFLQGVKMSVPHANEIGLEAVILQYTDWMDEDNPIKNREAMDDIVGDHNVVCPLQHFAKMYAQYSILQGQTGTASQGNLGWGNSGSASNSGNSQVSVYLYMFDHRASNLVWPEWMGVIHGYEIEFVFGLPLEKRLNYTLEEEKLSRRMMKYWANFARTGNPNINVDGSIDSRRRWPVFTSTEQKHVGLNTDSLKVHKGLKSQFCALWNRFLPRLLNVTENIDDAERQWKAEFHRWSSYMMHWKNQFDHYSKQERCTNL

[2] = Metal chelating activity assessed as absorption maximum for compound-Fe2+ complex formation at 75 uM after 30 mins by UV-Vis spectrophotometric method (reference value: 237.2 nanometer); format: functional
Method in brief: (§2)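 UV-Vis spectra in ethanol of compound at 75 µM alone or after 30 min incubation with CuSO4, FeSO4, FeCl3 or ZnCl2 (150 µM). Absorption maxima recorded.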

[3] = Cytotoxicity against human SH-SY5Y cells assessed as reduction in cell viability at 40 uM after 24 hrs by MTT assay relative to control; format: cell-based; details: read-out: INH
Method in brief: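 SH-SY5Y cells seeded at 2 x 10^4 cells/well, grown 24 h, then exposed to compound 1.25–40 µM for 24 h at 37 °C. MTT (5 mg/mL in PBS) added for 2 h and formazan dissolved in isopropanol. Read at 570 nm, reference 690 nm. Viability loss reported as percent at the top concentration, 40 µM.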

Mus musculus [4] = experiment: Antinociceptive activity in carrageenan-induced Swiss mouse model of mechanical hyperalgesia at 100 umol/kg, po pretreated for 1 hr followed by carrageenan challenge measured at 3 hrs to 7 hrs post dose by Von Frey filament assay; format: functional, organism-based
Method in brief: (§3)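 Male Swiss mice (n=8) dosed orally with 100 µmol/kg or vehicle 1 h before intraplantar carrageenan (100 µg/paw). Mechanical threshold measured by up-and-down Von Frey method after 60 min acclimation on a wire screen. Started at 0.4 g filament, ≥6 trials at 10 s intervals, about 4 s per application. Reported as mean threshold in grams ± SEM.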

[5] = Selectivity ratio of IC50 for equine serum BuChE to IC50 Electrophorus electricus AChE
Mus musculus [6] = experiment: In vivo inhibition of COX-2 activity in carrageenan-induced Swiss mouse serum at 100 umol/kg, po pretreated for 1 hr followed by carrageenan challenge after 3 hrs by ELISA relative to control; format: functional
Method in brief: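 Male Swiss mice given oral drug (100 µmol/kg) or vehicle 1 h before intraplantar carrageenan (legend: 400 µg/paw). At 3 h, animals anaesthetised with chloral hydrate and cardiac blood taken. Serum separated (1500 rpm, 20 min) and frozen at -70 °C. COX-1, COX-2 and 5-LOX measured by specific sandwich ELISA at 450 nm. Expressed as % enzymatic activity, mean ± SEM, n=8.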

Mus musculus [7] = experiment: Anti-inflammatory activity in Swiss mouse model of LPS-induced peritonitis assessed as inhibition of leukocyte migration at 100 umol/kg, po pretreated for 30 mins followed by LPS challenge measured after 4 hrs by Neubauer chamber method; format: functional, organism-based
Method in brief: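 Adult male Swiss mice (22-28 g), n=8 per group, dosed orally with 100 µmol/kg or vehicle (saline + DMSO 2%). 30 min later E. coli 026:B6 LPS, 100 µg/kg i.p. in sterile saline. Killed at 4 h by halothane overdose. Peritoneum lavaged with 10 ml PBS containing 0.5% sodium citrate. Total leukocytes counted in a Neubauer chamber, expressed as cells per cavity, mean ± SEM.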

SH-SY5Y [8] = experiment: Antioxidant activity in human SH-SY5Y cells assessed as increase in GSH level at 20 uM by MCB probe based assay relative to control; format: functional; details: TDE = time-dependent effect
Method in brief: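 SH-SY5Y cells (DMEM, 10% FBS, 37 °C, 5% CO2) seeded at 2 x 10^4 cells/well and grown 24 h. Treated with 20 µM compound for 3-24 h. Then 50 µM monochlorobimane in PBS for 30 min at 37 °C. GSH fluorescence read at ex 360/em 465 nm, as % of control cells. Mean ± SD of three independent experiments.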

[9] = biological target: Acetylcholinesterase (Electrophorus electricus) (UniProt O42275); experiment: Inhibition of Electrophorus electricus AChE at 30 uM using acetylthiocholine iodide as substrate pretreated for 10 mins followed by substrate addition measured at 12 secs interval for 5 mins by Ellman's method relative to control
Chain of Acetylcholinesterase (Electrophorus electricus) (O42275 24-633 limits assumed): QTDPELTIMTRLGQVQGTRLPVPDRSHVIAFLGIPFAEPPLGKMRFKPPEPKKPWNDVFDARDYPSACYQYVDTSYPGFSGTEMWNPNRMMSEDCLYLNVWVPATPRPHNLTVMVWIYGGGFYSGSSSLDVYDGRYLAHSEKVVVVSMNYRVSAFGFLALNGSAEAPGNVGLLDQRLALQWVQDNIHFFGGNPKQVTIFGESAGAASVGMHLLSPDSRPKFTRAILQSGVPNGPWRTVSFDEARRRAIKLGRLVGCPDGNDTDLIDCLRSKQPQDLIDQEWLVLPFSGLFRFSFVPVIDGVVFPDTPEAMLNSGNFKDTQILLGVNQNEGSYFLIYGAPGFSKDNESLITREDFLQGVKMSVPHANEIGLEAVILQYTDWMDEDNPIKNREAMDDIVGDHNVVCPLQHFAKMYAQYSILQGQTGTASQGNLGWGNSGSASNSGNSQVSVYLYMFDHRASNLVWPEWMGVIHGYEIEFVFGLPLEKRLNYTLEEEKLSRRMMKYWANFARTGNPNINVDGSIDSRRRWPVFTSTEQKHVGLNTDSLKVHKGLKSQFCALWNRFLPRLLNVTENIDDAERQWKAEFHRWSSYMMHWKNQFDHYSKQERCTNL
Method in brief: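 Enzyme (0.5 U/mL) with DTNB (10 mM) in 0.1 M sodium phosphate pH 7.4; compound at 30 μM preincubated 10 min, then acetylthiocholine or butyrylthiocholine iodide added ([…]); A412 read every 12 s for 5 min. Velocity as percent of vehicle control; means and pooled SD from 2-4 experiments in triplicate. DMSO ≤0.2% final.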

Mus musculus [10] = experiment: Antiinflammatory activity in formalin-induced nociception Swiss mouse model assessed as reduction in time spent licking formalin injected hind paw during neurogenic phase at 100 umol/kg, po pretreated for 1 hr followed by formalin challenge measured up to 5 mins; format: functional, organism-based; method in brief: as §1
SH-SY5Y [11] = experiment: Neuroprotective activity in human SH-SY5Y cells assessed as reduction in amyloid beta (1 to 42)-induced late neuronal death at 20 uM after 24 hrs by propidium iodide staining based fluorescence microscopic method; format: functional, cell-based
Method in brief: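 SH-SY5Y cells at 5×10^3 cells/well, grown 24 h, then compound (20 µM) with Aβ1-42 oligomers for 24 h at 37 °C; oligomers 10 µM in methods, 20 µM in legend. Stained with propidium iodide (25 µg/mL in PBS) for 10 min. Four random fields of 50–100 cells scored by fluorescence microscopy; dead cells % = PI-positive/total × 100.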

Mus musculus [12] = experiment: Antinociceptive activity in carrageenan-induced Swiss mouse model of mechanical hyperalgesia at 100 umol/kg, po pretreated for 1 hr followed by carrageenan challenge measured at 3 hrs post dose by Von Frey filament assay; format: functional, organism-based; method in brief: as §3
[13] = Metal chelating activity assessed as compound-Fe3+ complex formation at 75 uM after 30 mins by UV-Vis spectrophotometric method; format: functional; method in brief: as §2
Mus musculus [14] = experiment: Neurotoxicity in Swiss mouse assessed as induction of motor impairment at 100 umol/kg, po measured after 1 hr by open filed test; format: toxicity, organism-based; details: in vivo
Method in brief: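 Male Swiss mice (n=8) given vehicle or compound orally 1 h before open-field test. Crossings of the central four and peripheral 12 squares counted separately.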

SH-SY5Y [15] = experiment: Antioxidant activity in human SH-SY5Y cells assessed as reduction in H2O2-induced reactive oxygen species formation at 20 uM pretreated for 24 hrs followed by H2O2 addition measured after 30 mins DCFH-DA probe based fluorescence assay; format: functional, cell-based
Method in brief: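 SH-SY5Y cells treated 24 h with compound (20 µM in figure), then exposed to 100 µM H2O2 for 30 min. Intracellular ROS read with DCFH-DA probe (10 µg/mL, 30 min preload) at ex 485/em 535 nm. Expressed as % of control cells; mean ± SD, three independent experiments.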

COc1cc(/C=C/C(=O)OCC2CCN(Cc3ccccc3)CC2)ccc1O
Activity (Mus musculus [1]): Active
IC50 (Acetylcholinesterase): 460 nM
Activity [2]: 249 nm
cytotoxicity at 24 h, 40 µM [3]: 6%
Activity (Mus musculus [4]): Active
Ratio IC50 [5]: 53
inhibition in vivo at 100 µmol/kg (Mus musculus [6]): 27%
inhibition (Mus musculus [7]): Active
Activity (SH-SY5Y [8]): Tde
inhibition [9]: 50%
Activity (Mus musculus [10]): Active
Activity (SH-SY5Y [11]): Active
Activity (Mus musculus [12]): Active
Activity [13]: inactive
Activity (Mus musculus [14]): Non-Toxic
Activity (SH-SY5Y [15]): Active

— ChEMBL document CHEMBL4038269, “Design, synthesis and evaluation of novel feruloyl-donepezil hybrids as potential multitarget drugs for the treatment of Alzheimer's disease” (Eur J Med Chem, 2017)
